{"source": "paper PMC4109288", "about": "(Lancet, 2012)", "key": {"[1]": {"system": "K601E BRAF-mutant cell line", "conditions": "cited from earlier work"}, "[2]": {"system": "BRAF-mutant metastatic melanoma", "conditions": "cited from earlier work"}, "[3]": {"conditions": "cited from earlier work; for Penetration of the blood-brain barrier: in vivo"}, "[4]": {"system": "BRAF wild-type melanoma", "experiment": "Tumour response in BRAF wild-type melanoma", "assay_type": "in vivo, human", "conditions": "three patients with BRAF wild-type melanoma", "procedure,_shortened": "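Patients had histologically confirmed incurable solid tumours, ECOG ≤1, and received accelerated dose titration from 12 mg daily on 21-day cycles until progression or intolerable toxicity. Response was assessed by RECIST 1.0. Baseline imaging was within 35 days. Restaging was at 9 weeks (escalation) or 6 weeks (expansion), then every 9 weeks.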"}, "[5]": {"system": "tumour FDG uptake", "experiment": "FDG-PET imaging at baseline and Week 2", "assay_type": "in vivo, human", "conditions": "35 mg QD–300 mg BID, Week 2", "procedure,_shortened": "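Pharmacodynamic FDG-PET imaging at baseline and on Day 15 of daily dabrafenib-class dosing. Patients were in the accelerated dose-titration cohorts, which started at 12 mg daily on 21-day cycles.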"}, "[6]": {"experiment": "Phase I trial: safety and tolerability, adverse events", "conditions": "in vivo"}, "[7]": {"system": "V600 BRAF-mutant melanoma with untreated brain metastases", "experiment": "RP2D expansion, brain lesion assessment by MRI and PFS", "assay_type": "in vivo, human", "procedure,_shortened": "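Expansion cohort of patients with asymptomatic, untreated brain metastases ≥3 mm and no prior resection, stereotactic radiosurgery or whole-brain radiotherapy, given 150 mg BID. BRAF was centrally genotyped. Lesions were imaged by gadolinium-enhanced T1-weighted MRI, first at 6 weeks and then every 9 weeks. Sum of diameters of lesions ≥3 mm at baseline was expressed as % change from baseline. RECIST 1.0 applied. PFS by Kaplan–Meier.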"}, "[8]": {"system": "non-V600E BRAF-mutant melanoma", "experiment": "Tumour response and PFS in melanoma with non-V600E BRAF mutations", "assay_type": "in vivo, human", "procedure,_shortened": "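Melanoma patients with V600K or non-V600 or complex BRAF mutations, treated at all dose levels (titration from 12 mg daily, 21-day cycles). Response was assessed by RECIST 1.0 with restaging at 9 or 6 weeks, then every 9 weeks, and 95% exact CIs were given. PFS was estimated by Kaplan–Meier from first dose. Treatment duration ran from first dose to last dose or the 25 March 2011 data cut.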"}, "[9]": {"conditions": "among the eight patients who progressed"}}, "note": "Marks after values point to notes of the source that are not given here."}
{"smiles": "CCCS(=O)(=O)Nc1ccc(F)c(C(=O)c2c[nH]c3ncc(-c4ccc(Cl)cc4)cc23)c1F", "note": "[vemurafenib]", "values": [{"measurement": "Inhibition in cell line with K601E mutation", "setting": "[1]", "result": "less inhibition"}, {"measurement": "Reduction in risk of death", "setting": "[2]; Phase III, first-line vs dacarbazine, V600E mutant metastatic melanoma", "result": 63, "unit": "%"}, {"measurement": "Unconfirmed responses", "setting": "[2]; V600E BRAF-mutant metastatic melanoma, Phase I", "result": 81, "unit": "%"}, {"measurement": "Confirmed response rate", "setting": "[2]; V600E-mutant BRAF metastatic melanoma, Phase III vs dacarbazine", "result": 48, "unit": "%"}, {"measurement": "Photosensitivity", "setting": "[2]", "result": "commonly reported"}, {"measurement": "Response rate", "setting": "[2]; ten of 336 patients carrying the V600K mutation, Phase III", "result": 40, "unit": "%"}, {"measurement": "Penetration of the blood-brain barrier", "setting": "[3]", "result": "neither vemurafenib nor dabrafenib demonstrate penetration"}]}
{"smiles": "CC(C)(C)c1nc(-c2cccc(NS(=O)(=O)c3c(F)cccc3F)c2F)c(-c2ccnc(N)n2)s1", "note": "[dabrafenib, Dabrafenib]", "values": [{"measurement": "Responses", "setting": "[4]", "result": "no responses were observed"}, {"measurement": "Patients with decrease in mean SUVmax of tumour FDG uptake vs baseline", "setting": "[5]; 53 of 56 patients", "result": 95, "unit": "%"}, {"measurement": "Median decrease in mean SUVmax of tumour FDG uptake", "setting": "[5]; 56 patients", "result": 60, "unit": "%"}, {"measurement": "Range of percentage change from baseline in mean SUVmax", "setting": "[5]; 56 patients", "result": "−100% to 19"}, {"measurement": "Patients experiencing AEs higher than grade 2", "setting": "[6]; human", "result": 24, "unit": "%"}, {"measurement": "Patients requiring dose reductions", "setting": "[6]; human", "result": 7, "unit": "%"}, {"measurement": "Patients requiring dose reductions for fatigue", "setting": "[6]; human", "result": 2, "unit": "%"}, {"measurement": "Patients requiring dose reductions for neutropenia", "setting": "[6]; human", "result": 1, "unit": "%"}, {"measurement": "Patients requiring dose reductions for pyrexia", "setting": "[6]; human", "result": 3, "unit": "%"}, {"measurement": "Patients with arthralgia of grade 2 or higher", "setting": "[6]; human", "result": "less than 5%"}, {"measurement": "Patients with dose-limiting toxicities (DLTs)", "setting": "[6]; human", "result": "three of 20"}, {"measurement": "Patients with pyrexia as a serious AE", "setting": "[6]; human", "result": 4, "unit": "%"}, {"measurement": "Patients with treatment-related actinic keratosis", "setting": "[6]; human", "result": 10, "unit": "%"}, {"measurement": "Patients with treatment-related fatigue grade 2 or higher", "setting": "[6]; human", "result": 8, "unit": "%"}, {"measurement": "Patients with treatment-related hyperkeratosis", "setting": "[6]; human", "result": 26, "unit": "%"}, {"measurement": "Patients with treatment-related hyperkeratotic lesions of grade 2 or above", "setting": "[6]; human", "result": 3, "unit": "%"}, {"measurement": "Patients with treatment-related pyrexia", "setting": "[6]; human", "result": 20, "unit": "%"}, {"measurement": "Patients with treatment-related pyrexia grade 2 or higher", "setting": "[6]; human", "result": 6, "unit": "%"}, {"measurement": "Range of onset of cutaneous SCC", "setting": "[6]; human", "result": "9 to 217", "unit": "days"}, {"measurement": "Range of time to first pyrexia", "setting": "[6]; human", "result": "1 to 532", "unit": "days"}, {"measurement": "Treatment-related cutaneous squamous cell carcinoma, grade 2 or higher, Total", "setting": "[6]; human", "result": "20 (11) ^* n (%)"}, {"measurement": "Treatment-related cutaneous squamous cell carcinoma, toxicity grade 2", "setting": "[6]; human", "result": "0 n (%)"}, {"measurement": "Treatment-related cutaneous squamous cell carcinoma, toxicity grade 3", "setting": "[6]; human", "result": "20 (11) n (%)"}, {"measurement": "Treatment-related fatigue, grade 2 or higher, Total", "setting": "[6]; human", "result": "14 (8) n (%)"}, {"measurement": "Treatment-related fatigue, toxicity grade 2", "setting": "[6]; human", "result": "12 (7) n (%)"}, {"measurement": "Treatment-related fatigue, toxicity grade 3", "setting": "[6]; human", "result": "2 (1) n (%)"}, {"measurement": "Treatment-related pyrexia, grade 2 or higher, Total", "setting": "[6]; human", "result": "(6) n (%)"}, {"measurement": "Treatment-related pyrexia, toxicity grade 2", "setting": "[6]; human", "result": "10 (5) n (%)"}, {"measurement": "Treatment-related pyrexia, toxicity grade 3", "setting": "[6]; human", "result": "1 (<1) n (%)"}, {"measurement": "Non-cutaneous SCC", "setting": "[6]", "result": "not observed"}, {"measurement": "Patients with keratoacanthoma", "setting": "[6]", "result": "three"}, {"measurement": "Photosensitivity", "setting": "[6]", "result": "not observed"}, {"measurement": "Recurrence or metastasis of cutaneous SCC after local excision", "setting": "[6]", "result": "no recurrence or metastasis was observed"}, {"measurement": "Penetration of the blood-brain barrier", "setting": "[3]", "result": "neither vemurafenib nor dabrafenib demonstrate penetration"}, {"measurement": "Penetration of the intact blood–brain barrier by the parent drug", "setting": "[3]; preclinical, after single-dose administration, ref unpublished data", "result": "minimal penetration"}, {"measurement": "Patients achieving complete resolution of all brain lesions", "setting": "[7]; RP2D", "result": "four of ten"}, {"measurement": "Patients with decreasing size of extracranial metastases", "setting": "[7]; among patients with responding brain lesions", "result": "all nine"}, {"measurement": "Patients with site of progression in extracranial sites alone", "setting": "[7]; [9]", "result": "three"}, {"measurement": "Patients with site of progression in the brain alone", "setting": "[7]; [9]", "result": "three"}, {"measurement": "Survival at 5 months", "setting": "[7]; n=10", "result": "All patients were alive at 5 months"}, {"measurement": "Time at which the most durable responder met criteria for progressive disease", "setting": "[7]; remains on study at 19 months", "result": 15, "unit": "months"}, {"measurement": "Patients who received treatment for at least 6 months", "setting": "[8]; V600K, all dose levels, nine patients", "result": 50, "unit": "%"}, {"measurement": "Responses", "setting": "[8]; three patients with non-V600 or complex BRAF mutations", "result": "no responses were observed"}]}
